Among the data in ChEMBL document CHEMBL1131002, “2beta-Substituted analogues of 4'-iodococaine: synthesis and dopamine transporter binding potencies” (J Med Chem, 1998) are IC50 and Selectivity values, retold here.

Experiment [1] deals with Sodium-dependent dopamine transporter (Rattus norvegicus, UniProt P23977). As to the kind of experiment: Inhibition of dopamine Transporter Affinity against rat whole brain using [3H]WIN-35428 as radioligand. Format: tissue-based.
In experiment [2] the target is Norepinephrine transporter (Rattus norvegicus, UniProt Q9WTR4). As to the kind of experiment: Inhibition of norepinephrine Transporter Affinity against rat whole brain using [3H]nisoxetine radioligand. The method in brief: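 Whole brain minus cerebellum membranes in 50 mM Tris-HCl pH 7.4 with 300 mM NaCl and 5 mM KCl. Displacement of 0.7 nM [3H]nisoxetine. Incubated 40 min at 25 °C, then filtered on BSA-soaked GF/B. 1 μM desipramine defined nonspecific binding.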
Norepinephrine transporter, sequence (Q9WTR4 whole entry): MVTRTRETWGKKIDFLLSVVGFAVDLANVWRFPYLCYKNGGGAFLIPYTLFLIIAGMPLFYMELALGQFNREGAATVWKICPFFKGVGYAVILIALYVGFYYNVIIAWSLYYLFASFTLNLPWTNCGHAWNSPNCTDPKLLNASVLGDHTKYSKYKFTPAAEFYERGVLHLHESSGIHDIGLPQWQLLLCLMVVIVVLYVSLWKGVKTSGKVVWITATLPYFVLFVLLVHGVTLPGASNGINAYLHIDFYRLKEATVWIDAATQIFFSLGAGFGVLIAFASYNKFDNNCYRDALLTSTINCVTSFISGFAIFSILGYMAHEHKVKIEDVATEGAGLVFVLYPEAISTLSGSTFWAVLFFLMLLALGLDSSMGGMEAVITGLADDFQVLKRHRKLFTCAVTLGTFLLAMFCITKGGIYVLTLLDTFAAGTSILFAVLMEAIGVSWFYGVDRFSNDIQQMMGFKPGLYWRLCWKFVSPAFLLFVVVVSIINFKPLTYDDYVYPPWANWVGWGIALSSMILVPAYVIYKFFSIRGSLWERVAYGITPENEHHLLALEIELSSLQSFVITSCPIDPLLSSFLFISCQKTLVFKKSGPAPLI

In experiment [3] the target is Sodium-dependent serotonin transporter (Rattus norvegicus, UniProt P31652). As to the kind of experiment: Inhibition of serotonin Transporter Affinity against rat whole brain using [3H]paroxetine as radioligand.
Sodium-dependent serotonin transporter, sequence (P31652 whole entry): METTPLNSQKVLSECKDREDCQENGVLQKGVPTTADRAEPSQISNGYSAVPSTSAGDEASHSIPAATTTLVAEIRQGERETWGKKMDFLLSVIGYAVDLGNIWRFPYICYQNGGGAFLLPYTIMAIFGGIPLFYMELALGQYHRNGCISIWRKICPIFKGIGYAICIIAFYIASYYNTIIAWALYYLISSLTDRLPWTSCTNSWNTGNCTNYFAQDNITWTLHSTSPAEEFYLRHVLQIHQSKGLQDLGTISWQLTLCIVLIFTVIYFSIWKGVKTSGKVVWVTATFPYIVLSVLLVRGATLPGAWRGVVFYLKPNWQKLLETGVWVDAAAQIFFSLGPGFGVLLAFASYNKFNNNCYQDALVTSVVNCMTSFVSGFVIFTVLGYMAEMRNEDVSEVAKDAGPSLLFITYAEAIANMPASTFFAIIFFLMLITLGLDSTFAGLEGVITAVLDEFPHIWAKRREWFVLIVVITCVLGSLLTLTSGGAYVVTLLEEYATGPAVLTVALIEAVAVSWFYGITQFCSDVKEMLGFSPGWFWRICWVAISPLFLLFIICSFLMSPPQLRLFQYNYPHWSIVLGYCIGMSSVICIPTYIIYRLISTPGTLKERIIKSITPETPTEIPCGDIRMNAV
The target of experiment [4] is T1, Monoamine transporters; Norepininephrine & dopamine (Rattus norvegicus) (UniProt P23977+Q9WTR4). As to the kind of experiment: (§1) Selectivity for Norepinephrine and Dopamine Transporters was evaluated. It is filed as protein assay.
Experiment [5] deals with T1, Monoamine transporters; Norepininephrine & dopamine (Rattus norvegicus). Described as §1. It is filed as protein assay. This is another data set of the same source.
Target sequence in this assay (P23977 whole entry): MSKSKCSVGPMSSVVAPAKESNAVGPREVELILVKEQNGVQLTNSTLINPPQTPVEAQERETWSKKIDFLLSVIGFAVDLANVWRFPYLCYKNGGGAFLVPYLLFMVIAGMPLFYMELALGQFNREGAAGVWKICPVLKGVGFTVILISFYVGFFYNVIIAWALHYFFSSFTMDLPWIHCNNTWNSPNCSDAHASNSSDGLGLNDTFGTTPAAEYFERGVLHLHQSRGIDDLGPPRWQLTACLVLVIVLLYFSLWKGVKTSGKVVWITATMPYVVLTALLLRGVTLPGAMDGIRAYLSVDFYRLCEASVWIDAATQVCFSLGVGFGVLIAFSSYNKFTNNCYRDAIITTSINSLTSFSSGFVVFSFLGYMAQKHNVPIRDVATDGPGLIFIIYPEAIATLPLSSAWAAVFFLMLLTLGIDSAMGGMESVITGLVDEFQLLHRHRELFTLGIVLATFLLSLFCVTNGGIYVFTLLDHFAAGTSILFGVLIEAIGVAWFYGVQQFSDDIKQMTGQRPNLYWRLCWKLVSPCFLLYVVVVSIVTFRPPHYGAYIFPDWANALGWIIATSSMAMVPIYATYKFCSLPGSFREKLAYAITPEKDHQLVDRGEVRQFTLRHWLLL
Target sequence in this assay (Q9WTR4 1-597): as the sequence (Q9WTR4 whole entry) above

Sodium-dependent dopamine transporter, sequence (P23977 whole entry): as the sequence (P23977 whole entry) above

`CCOC(=O)[C@@H]1C2CCC(C[C@@H]1OC(=O)c1ccc(I)cc1)N2C` (stereo not given in full) came in with an IC50 in experiment [1] of 2.03 µM.
In turn, `CN1C2CCC1[C@@H](c1nc(-c3ccccc3)no1)[C@@H](OC(=O)c1ccc(I)cc1)C2` (stereo not given in full) returned a half-maximal inhibitory concentration (IC50) in experiment [1] of 3.46 µM.
In the case of `CC(=O)OC[C@@H]1C2CCC(C[C@@H]1OC(=O)c1ccc(I)cc1)N2C` (stereo not given in full), the IC50 in experiment [1] turned out to be 3 µM.
In turn, `CNC(=O)[C@@H]1C2CCC(C[C@@H]1OC(=O)c1ccc(I)cc1)N2C` (stereo not given in full) displayed an IC50 in experiment [1] above 100 µM.
On to `COC(=O)[C@@H]1C2CCC(C[C@@H]1OC(=O)c1ccc(I)cc1)N2C` (stereo not given in full), for which the IC50 was determined as 18.5 µM in experiment [2] and 1.05 µM in experiment [3]. For the same compound, the results for the Selectivity in experiment [4] and in experiment [5] were 7.3 and 0.4, respectively.
For `COC(=O)[C@H]1[C@@H](c2ccc(F)cc2)C[C@H]2CC[C@H]1N2C`, the IC50 in experiment [2] was 0.258 µM.
In experiment [1], `CN1C2CCC1[C@@H](C(=O)Oc1ccccc1)[C@@H](OC(=O)c1ccc(I)cc1)C2` (stereo not given in full) came in with an IC50 of 2.02 µM.
As to `COC(=O)[C@@H]1C2CCC(C[C@@H]1OC(=O)c1ccccc1O)N2C` (stereo not given in full), the IC50 came to 0.025 µM in experiment [1], 0.048 µM in experiment [2] and 0.143 µM in experiment [3]. In addition, the values for the Selectivity in experiment [4] and in experiment [5] were 1.9 and 5.7, respectively.
Consider `COC(=O)[C@@H]1C2CCC(C[C@@H]1OC(=O)c1ccc(I)cc1O)N2C` (stereo not given in full), for which the IC50 in experiment [1] was 0.215 µM; in experiment [2] it was 1.02 µM; in experiment [3], 0.195 µM. Also, the Selectivity in experiment [4] was found to be 4.7; in experiment [5], 0.9.
Take `CC(C)OC(=O)[C@@H]1C2CCC(C[C@@H]1OC(=O)c1ccc(I)cc1O)N2C` (stereo not given in full): the IC50 stood at 0.663 µM in experiment [1], 34.8 µM in experiment [2] and 4.51 µM in experiment [3]. Moreover, the figures for the Selectivity in experiment [4] and in experiment [5] were 52.5 and 6.8, respectively.
`C=C[C@@H]1C2CCC(C[C@@H]1OC(=O)c1ccc(I)cc1)N2C` (stereo not given in full): the IC50 in experiment [1] came to 2.17 µM.
`CC(C)OC(=O)[C@@H]1C2CCC(C[C@@H]1OC(=O)c1ccc(I)cc1)N2C` (stereo not given in full) displayed an IC50 in experiment [1] of 1.38 µM.
In the case of `CN1C2CCC1[C@@H](CO)[C@@H](OC(=O)c1ccc(I)cc1)C2` (stereo not given in full), the IC50 in experiment [1] worked out at 6.21 µM.
`CC[C@@H]1C2CCC(C[C@@H]1OC(=O)c1ccc(I)cc1)N2C` (stereo not given in full) registered an IC50 in experiment [1] of 2.69 µM.
`CN1C2CCC1[C@@H](C(=O)OCc1ccccc1)[C@@H](OC(=O)c1ccc(I)cc1)C2` (stereo not given in full): in experiment [1], the IC50 was 4.6 µM.
